# This sample holds only a part of the variants without activity.
# B1: tRNA (parent)
# chain: GUUCCGUUGGCGUAAUGGUAACGCGUCUCCCUCCUAAGGAGAAGACUGCGGGUUCGAGUCCCGUACGGAACG
# Variants of: B1
# Assay: yeast fitness relative to wild type (ratio to wild type); higher = fitter; tRNA-Arg(CCU), competitive growth, 37 C, YPD
# Method in brief: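 Changes in genotype frequencies gave Darwinian fitness relative to wild type. Frequencies were read by 100-nucleotide paired-end sequencing of gene amplicons before and after pooled Saccharomyces cerevisiae strains, carrying tRNA-Arg(CCU) gene variants at the native locus, were competed in YPD at 37°C for 24 hours in six replicates. A genotype was kept only with ≥ 100 starting reads, and estimates < 0.5 were set to 0.5.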
row,Variant,yeast fitness
1,C4G G56C A70G,≤ 0.5
2,C4G C5U C49A,≤ 0.5
3,C4G G17A C30U G56A,≤ 0.5
4,C4G C66A,0.61
5,C4G U7C A20G C27A U59G,≤ 0.5
6,C4G C11G U26A,≤ 0.5
7,C4G C5U C49A G56A G63C,≤ 0.5
8,C4G G12U A14C C49U A65G,0.513
9,C4G A21U C49G C66G G68C,0.673
10,C4G G63A,0.813
11,C4G U8C G18C A21C C55U,≤ 0.5
12,C4G A15U C33A G52C,0.707
13,C4G C31U A37G,0.653
14,C4G C5G A43G G63A,≤ 0.5
15,C4G U7A G9A C11U C30G,0.545
16,C4G C11U U19A U32A A37U,≤ 0.5
17,C4G C30G G41C A70U,≤ 0.5
18,C4G G68A,0.904
19,C4G U8A C31G,≤ 0.5
20,C4G C5G C29A C34U A42U G50C,0.531
21,C4G C5U C27G C34A,≤ 0.5
22,C4G C29A G50A,≤ 0.5
23,C4G G9C C46A U59A U64A,≤ 0.5
24,C4G U7C C27A,≤ 0.5

row,Variant,yeast fitness
1,C4G C11U U28G A45C U53A G63C,0.559
2,C4G C5G U26G A45C C61U G67A,≤ 0.5
3,C4G G48U C66U,≤ 0.5
4,C4G C34G G67A,≤ 0.5
5,C4G G17C C33G U47A,0.689
6,C4G U7G G63C,0.521
7,C4G C30G U54A C55U,≤ 0.5
8,C4G A15U C33A G52C C55G,≤ 0.5
9,C4G U8A G12A G48A C62U,≤ 0.5
10,C4G G17A A57U U59C,≤ 0.5
11,C4G G6C C34G A42G C46G,≤ 0.5
12,C4G A21G C27U G52C G58A,≤ 0.5
13,C4G G25A C49U G50U G63C,≤ 0.5
14,C4G A21G C27A G38C,≤ 0.5
15,C4G A65U,0.793
16,C4G A65G,1.02
17,C4G C24U U32C C49A A57U C66U G68C,≤ 0.5
18,C4G A21C A43U,≤ 0.5
19,C4G A57U A70U,0.869
20,C4G U8C C60U G63C G68A,≤ 0.5
21,C4G G17A U26C U28C A40G A70C,≤ 0.5
22,C4G U7A C11A A21C C29U C49U,≤ 0.5
23,C4G C61G A65C,≤ 0.5
24,C4G G10C,0.659

row,Variant,yeast fitness
1,C4G G17A A69C,0.525
2,C4G G50A G56A,0.727
3,C4G C24U,0.993
4,C4G G9C C27A A36G C46A C55U A65C,≤ 0.5
5,C4G A21G C34G,≤ 0.5
6,C4G C27A A43U,≤ 0.5
7,C4G C29G A57C,0.612
8,C4G C33U A37U G38A A42C,≤ 0.5
9,C4G G41A A45U G56C,≤ 0.5
10,C4G G9C C34A A40C,0.538
11,C4G U7G A36C A37C A57C C66U,≤ 0.5
12,C4G U8A G12A G48A,0.511
13,C4G G6C G39C,0.578
14,C4G U8A G12A C34A G50C,≤ 0.5
15,C4G U7A A42C G48C,≤ 0.5
16,C4G G6A U64A,0.651
17,C4G C5U G39A G44C,≤ 0.5
18,C4G A15U C55A,≤ 0.5
19,C4G A20U C31G G51A,≤ 0.5
20,C4G A20G C22G C33U A36C A40U,≤ 0.5
21,C4G A69C,0.878
22,C4G C5G C29A C34U A42U G50C G68C A69G,0.58
23,C4G C29U,0.751
24,C4G C29G,0.69

row,Variant,yeast fitness
1,C4G C11A U19C G23C U47C,0.663
2,C4G C33G A65U,0.605
3,C4G C30U A42U G50C C62A,0.511
4,C4G G18C A45G C62A A69C,≤ 0.5
5,C4G C5U G51A U53C C62U,≤ 0.5
6,C4G C5G C30U C31U A45U,≤ 0.5
7,C4G A21U G41C U53C A65C,0.535
8,C4G C5U G58A A70C,≤ 0.5
9,C4G C24U A40G,≤ 0.5
10,C4G A40G A45G,≤ 0.5
11,C4G C5U,0.751
12,C4G C11U A36G G63A,≤ 0.5
13,C4G C11A U19C G23C U47C A70U,≤ 0.5
14,C4G G6A C30A C34U C46U,≤ 0.5
15,C4G G6C G9A A20G C55A C61A,0.615
16,C4G C5G G10A G18A G44C C61A C62U C66U,≤ 0.5
17,C4G A15U C33A G68C,≤ 0.5
18,C4G G23C C66A,≤ 0.5
19,C4G G12C C33G G44C,≤ 0.5
20,C4G G17A A43U C60A,≤ 0.5
21,C4G C34U G63A,≤ 0.5
22,C4G A20G C30G G58A,≤ 0.5
23,C4G U7C C27A U59G,0.574
24,C4G C5U A37U C61A,≤ 0.5

row,Variant,yeast fitness
1,C4G A14U U59G,≤ 0.5
2,C4G A43U A70U,0.623
3,C4G C30A C49G A65C,≤ 0.5
4,C4G C31G U32G,≤ 0.5
5,C4G G9A U32C C33U,≤ 0.5
6,C4G U8A A14C G48A G63C,≤ 0.5
7,C4G A15U G56C,≤ 0.5
8,C4G G17A U28A C55U,≤ 0.5
9,C4G C24A C34A C66A,≤ 0.5
10,C4G U8C G51A C66A,≤ 0.5
11,C4G G9A G39A,0.576
12,C4G U8C C34G U47A C49A A65G,≤ 0.5
13,C4G U8C C24G U32G,≤ 0.5
14,C4G A20C U54G,0.529
15,C4G A21C G23C A36U,0.635
16,C4G C30U C55U,≤ 0.5
17,C4G C24A A42U U47A C60G,0.62
18,C4G A14U U32C A45U C49G U64C,≤ 0.5
19,C4G A65C A69C,≤ 0.5
20,C4G G17C U59C,0.746
21,C4G C22G C24U C29U C30G,≤ 0.5
22,C4G A40G,0.74
23,C4G A40U,0.754
24,C4G G12A G52A,≤ 0.5

row,Variant,yeast fitness
1,C4G A15G A43G A57C A65U,≤ 0.5
2,C4G U8A G12A G48A A69C,0.573
3,C4G A45G,0.826
4,C4G G41A A45U,0.537
5,C4G C27U G41C U64A G67A,≤ 0.5
6,C4G C11A C30G G67A,≤ 0.5
7,C4G A15G U54A A70U,≤ 0.5
8,C4G G9A G12C C29A G50C,≤ 0.5
9,C4G C29A A57C,0.717
10,C4G C11U C29G G63C C66U,≤ 0.5
11,C4G G18C A37C A57C,≤ 0.5
12,C4G A20C C31U,0.536
13,C4G G51C U54A,≤ 0.5
14,C4G C33U,0.708
15,C4G C5U C22G U64A,0.542
16,C4G U7C C27A A69U,0.531
17,C4G C62U,0.869
18,C4G C34G G56A U59A,≤ 0.5
19,C4G A21U U28A C30G,≤ 0.5
20,C4G U8C C24U A43G,0.527
21,C4G C24A A42G,≤ 0.5
22,C4G A21G A45U C49U A70C,≤ 0.5
23,C4G C24U A40U A42C A45U,≤ 0.5
24,C4G C24A C46U,0.608

row,Variant,yeast fitness
1,C4G A57U U59C G67A,≤ 0.5
2,C4G A42G A45U U54C C55G C61A,≤ 0.5
3,C4G C11G C49U C60U,≤ 0.5
4,C4G C5U C31G G41A A43C G51C,0.606
5,C4G A20U C31G C62A,≤ 0.5
6,C4G G6A C22G C62U A70C,≤ 0.5
7,C4G A20C A40G G52C,0.6
8,C4G C31U A57U,0.665
9,C4G G6A U47G,≤ 0.5
10,C4G G6A U47A,0.61
11,C4G C60U,0.817
12,C4G C24A C34A U35G C49A C62G,≤ 0.5
13,C4G A15C U26G G41C C60G,0.631
14,C4G C24U A43U,0.65
15,C4G G9A A70C,1.09
16,C4G G6C G25A C29A C31A C33G,0.59
17,C4G U7G A43C,0.687
18,C4G G25C A45C C46A,0.619
19,C4G G6A G23A A43G G48C,≤ 0.5
20,C4G A42U G50C C62A G67U,≤ 0.5
21,C4G C5G C29U G39C,≤ 0.5
22,C4G A37G,0.851
23,C4G C5U C11U A14G,≤ 0.5
